According to PMC11164251 (International journal of biological macromolecules, 2023):
Like-named read-outs stand apart in the source and are kept apart here. Peptide text beside a SMILES is read from it.

What was measured:
[1] = biological target: TbTFIIS2–2 LW domain (residue 251–359) L336A (T. brucei); test: ITC
[2] = biological target: TbTFIIS2–2 LW domain (residue 251–359) F340A (T. brucei); test: ITC
[3] = biological target: HsTFIIS LW domain (Homo sapiens, UniProt P23193, I70A); test: ITC of HsLeo1 peptides with the HsTFIIS LW domain; assay type: binding; conditions: HsTFIIS1–96 LW mutant I70A, pH 7.4, 200 mM NaCl, 25 °C
Summary of the method: (§1)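 Recombinant N-His-tagged LW domain (wild type or point mutant), expressed in E. coli BL21 (DE3) (0.5 mM IPTG, 16 °C, 20 h) and purified by Ni-NTA, gel filtration and ion exchange. ITC: 50 uM protein in cell, 1mM synthetic Leo1 peptides in syringe, 16 × 2 μl injections at 120 s intervals. Buffer: 25 mM Tris, 200 mM NaCl, 1 mM EDTA, 1 % glycerol, pH 7.4, 25 °C. Peptide-into-buffer heat of dilution subtracted.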

[4] = biological target: HsTFIIS LW domain (Homo sapiens, UniProt P23193); test: ITC of HsLeo1 peptides with the HsTFIIS LW domain; assay type: binding; conditions: pH 7.4, 25 °C
Summary of the method: as §1

[5] = biological target: HsTFIIS LW domain (Homo sapiens, UniProt P23193, W73A); test: ITC of HsLeo1 peptides with the HsTFIIS LW domain; assay type: binding; conditions: HsTFIIS1–96 LW mutant W73A, pH 7.4, 200 mM NaCl, 25 °C
Summary of the method: as §1

[6] = biological target: HsTFIIS LW domain (Homo sapiens, UniProt P23193, L41A); test: ITC of HsLeo1 peptides with the HsTFIIS LW domain; assay type: binding; conditions: HsTFIIS1–96 LW mutant L41A, pH 7.4, 200 mM NaCl, 25 °C
Summary of the method: as §1

[7] = biological target: HsTFIIS LW domain (Homo sapiens, UniProt P23193, K67A); test: ITC of HsLeo1 peptides with the HsTFIIS LW domain; assay type: binding; conditions: HsTFIIS1–96 LW mutant K67A, pH 7.4, 200 mM NaCl, 25 °C
Summary of the method: as §1

[8] = biological target: HsTFIIS LW domain; test: ITC of HsLeo1 peptides with the HsTFIIS LW domain; assay type: binding, Homo sapiens; conditions: HsTFIIS LW domain mutant printed as W339A
Summary of the method: as §1

[9] = biological target: ScTFIIS LW domain (Saccharomyces cerevisiae, UniProt P07273, L41A); assay type: binding; conditions: ScTFIIS1–81 LW mutant L41A, pH 7.4, 25 °C
[10] = biological target: ScTFIIS LW domain (Saccharomyces cerevisiae, UniProt P07273, K66A); assay type: binding; conditions: ScTFIIS1–81 LW mutant K66A, pH 7.4, 25 °C
[11] = biological target: ScTFIIS LW domain (Saccharomyces cerevisiae, UniProt P07273, I69A); assay type: binding; conditions: ScTFIIS1–81 LW mutant I69A, pH 7.4, 25 °C
[12] = biological target: ScTFIIS LW domain (Saccharomyces cerevisiae, UniProt P07273); assay type: binding
[13] = biological target: ScTFIIS LW domain (Saccharomyces cerevisiae, UniProt P07273, W72A); assay type: binding; conditions: ScTFIIS1–81 LW mutant W72A; ITC, pH 7.4, 200 mM NaCl, 25 °C
[14] = biological target: HsTFIIS LW domain without the C-terminus (residue 1–78) (H. sapiens, UniProt P23193 1-78); test: ITC
[15] = biological target: HsTFIIS LW domain (residue 1–96), wild type (H. sapiens, UniProt P23193 1-96); test: ITC
[16] = biological target: HsTFIIS LW domain (residue 1–96) K67A (H. sapiens, UniProt P23193 1-96, K67A); test: ITC
[17] = biological target: T1, ScTFIIS LW domain (residue 1–81) I69A (S. cerevisiae, UniProt P07273 1-81, I69A); test: ITC
T1 sequence (looked up): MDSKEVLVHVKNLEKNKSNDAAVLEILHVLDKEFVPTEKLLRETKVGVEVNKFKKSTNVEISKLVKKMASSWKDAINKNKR

[18] = biological target: T2, ScTFIIS LW domain (residue 1–81), wild type (S. cerevisiae, UniProt P07273 1-81); test: ITC
T2 sequence (looked up): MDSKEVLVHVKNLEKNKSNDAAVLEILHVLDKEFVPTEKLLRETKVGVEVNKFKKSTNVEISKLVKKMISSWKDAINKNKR

[19] = biological target: T3, ScTFIIS LW domain (residue 1–81) L41A (S. cerevisiae, UniProt P07273 1-81, L41A); test: ITC
T3 sequence (looked up): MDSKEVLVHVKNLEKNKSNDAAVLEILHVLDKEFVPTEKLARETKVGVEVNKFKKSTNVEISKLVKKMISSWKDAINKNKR

[20] = biological target: T4, ScTFIIS LW domain (residue 1–81) K66A (S. cerevisiae, UniProt P07273 1-81, K66A); test: ITC
T4 sequence (looked up): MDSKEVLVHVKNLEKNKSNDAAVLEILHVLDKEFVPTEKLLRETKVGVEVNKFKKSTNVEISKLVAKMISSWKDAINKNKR

[21] = biological target: T5, ScTFIIS LW domain, longer version (residue 1–93) (S. cerevisiae, UniProt P07273 1-93); test: ITC
T5 sequence (looked up): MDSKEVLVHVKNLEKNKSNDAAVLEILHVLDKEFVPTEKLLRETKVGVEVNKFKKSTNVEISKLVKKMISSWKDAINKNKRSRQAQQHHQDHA

TbLeo1 peptide (residue 71–86) containing the LFG motif
Kd [1]: 1.11 µM
Kd [2]: 9.33 µM

CC(C)C[C@H](NC(=O)[C@H](CCC(=O)O)NC(=O)[C@H](CCCCN)NC(=O)[C@H](CC(N)=O)NC(=O)[C@H](CO)NC(=O)[C@@H]1CCCN1C(=O)[C@@H](N)CCC(N)=O)C(=O)N[C@@H](Cc1ccccc1)C(=O)NCC(=O)N[C@@H](CC(=O)O)C(=O)N[C@@H](CC(=O)O)C(=O)N[C@@H](CO)C(=O)N[C@@H](CCC(=O)O)C(=O)N[C@@H](CC(=O)O)C(=O)N[C@@H](CCC(=O)O)C(=O)NCC(=O)O [HsLeo1_55–70] (H-QPSNKELFGDDSEDEG-OH; N-terminus and C-terminus assumed)
Kd [3]: no binding
N (ITC binding stoichiometry) ([4]; HsTFIIS1–78 LW): 1.00
N (ITC binding stoichiometry) ([4]; wild type HsTFIIS1–96 LW): 0.96
Kd [5]: no binding
Kd [6]: no binding
Kd [7]: weak binding
binding (ITC), result in words [8]: abolishes the interactions

CC(C)C[C@H](NC(=O)[C@H](CCC(=O)O)NC(=O)[C@H](C)NC(=O)[C@H](CC(=O)O)NC(=O)[C@H](CCC(=O)O)NC(=O)[C@@H](N)CCC(=O)O)C(=O)N[C@@H](CC(=O)O)C(=O)N[C@@H](CC(=O)O)C(=O)N[C@@H](CC(C)C)C(=O)N[C@@H](Cc1ccccc1)C(=O)NCC(=O)N[C@@H](CC(=O)O)C(=O)N[C@@H](CC(=O)O)C(=O)N[C@@H](CC(N)=O)C(=O)N[C@@H](CC(=O)O)C(=O)O [ScLeo1_54–68] (H-EEDAELDDLFGDDND-OH; N-terminus and C-terminus assumed)
N (ITC binding stoichiometry) [9]: 1.03
N (ITC binding stoichiometry) [10]: 0.95
N (ITC binding stoichiometry) [11]: 0.99
N (ITC binding stoichiometry) ([12]; ScTFIIS LW1–93, pH 7.4, 25 °C): 1.04
N (ITC binding stoichiometry) ([12]; wild type ScTFIIS1–81 LW, pH 7.4, 25 °C): 1.00
Kd [13]: weak binding

ADMEDLFGSDADSEA (peptide, UniProt Q8WVC0 2-16, looked up) [HsLeo1 peptide (residue 2–16) containing an LFG motif]
stoichiometry N [14]: 1
stoichiometry N [15]: 1
stoichiometry N [16]: 1

EEDAELDDLFGDDND (peptide, UniProt P38439 54-68, looked up) [ScLeo1 peptide (residue 54–68) containing the LFG motif]
Kd [17]: 44 µM
stoichiometry N [17]: 0.99
Kd [18]: 3.3 µM
stoichiometry N [18]: 1
Kd [19]: 37 µM
stoichiometry N [19]: 1.03
Kd [20]: 5.1 µM
stoichiometry N [20]: 0.95
Kd [21]: 1.39 µM
stoichiometry N [21]: 1.04

QPSNKELFGDDSEDEG (peptide, UniProt Q8WVC0 55-70, looked up) [HsLeo1 peptide (residue 55–70) containing an LFG motif]
Kd [14]: 57.6 µM
stoichiometry N [14]: 1
Kd [15]: 44 µM
stoichiometry N [15]: 0.96
